Most compounds without a hit are left out; they make up all but 3.1% or so of the library.
GPR7 antag: GPR7 receptor antagonists, primary screen, cell-based, fluorescence, single concentration. GPR7-expressing cells, fluorescence antagonist assay. inhibition, % at 4.4 µM. 290,000 compounds, 1.1% hits; in the data active = inhibition above about 16%, passing the limit was not always enough;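 note: cells stimulated with the agonist NPW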
Target sequence (P48145 whole entry, looked up): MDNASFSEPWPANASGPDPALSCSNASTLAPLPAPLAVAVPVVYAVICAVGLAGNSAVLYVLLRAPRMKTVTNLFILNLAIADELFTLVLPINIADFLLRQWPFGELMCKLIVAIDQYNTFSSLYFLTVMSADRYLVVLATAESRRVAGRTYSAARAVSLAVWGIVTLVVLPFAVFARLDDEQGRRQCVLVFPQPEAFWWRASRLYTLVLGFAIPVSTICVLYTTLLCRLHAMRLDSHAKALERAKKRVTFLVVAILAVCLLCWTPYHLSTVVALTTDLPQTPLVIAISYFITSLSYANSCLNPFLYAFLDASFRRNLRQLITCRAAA
OX1R antag-1: OX1R (HCRTR1) antagonists, primary screen, fluorescence, CHO/OX1R cells, Fluo-8 calcium, orexin A; Orexin/Hypocretin receptor type 1 (Homo sapiens), O43613; Fluo-8 calcium fluorescence; inhibition, % at 5 µM; 330,000 compounds, 0.43% hits;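 active = inhibition above its plate's threshold, mean inhibition of all tested compounds on the plate plus 3 SD, cut at about 37% in these data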
CHO parental Ca: ATP-evoked calcium signal inhibitors, parental CHO, primary screen, counter-screen for OX1R antagonist project, cell-based, fluorescence, Fluo-8 calcium dye | parental CHO-K1, ATP-induced calcium, Fluo-8 fluorescence | inhibition, % at 5.6 µM | 330,000 compounds, 0.63% hits;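 active = inhibition above that plate's mean sample inhibition plus 3 SD, cut at about 26% in these data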
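test system = CHO parental line | reagent = ATP stimulus | measured by = intracellular calcium via Fluo-8 no-wash fluorescent dye | control set = ATP and no-ATP DMSO wells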
OX1R antag-2: antagonists of human orexin 1 receptor (OX1R) | inhibition, % at 6.6 µM | Orexin/Hypocretin receptor type 1 (Homo sapiens), O43613 | OX1R-expressing cells, FRET antagonist read-out | 330,000 compounds, 1.8% hits | AID 485270, 2010; in the data active = inhibition mostly above about 38%, no sharp cut-off; inactive = mostly below about 40%
GalR3 antag: GalR3 antagonists in HEK293 cells, primary screen, cell-based, fluorescence readout. inhibition, % at 3 µM. HEK293 GalR3-CNG cAMP membrane potential fluorescence; galR3 body fused to GalR1 C-terminus. Galanin receptor type 3 (Homo sapiens), O60755. AID 651719, 2012. 360,000 compounds, 0.44% hits;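 active = inhibition above the screen-wide average plus 3 SD, cut at about 13% in these data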;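 note: forskolin and galanin both at EC90 stimulate the cells; cAMP rise reported by CNG channel membrane potential dye signal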
Target sequence (O60755 1-299 limits assumed): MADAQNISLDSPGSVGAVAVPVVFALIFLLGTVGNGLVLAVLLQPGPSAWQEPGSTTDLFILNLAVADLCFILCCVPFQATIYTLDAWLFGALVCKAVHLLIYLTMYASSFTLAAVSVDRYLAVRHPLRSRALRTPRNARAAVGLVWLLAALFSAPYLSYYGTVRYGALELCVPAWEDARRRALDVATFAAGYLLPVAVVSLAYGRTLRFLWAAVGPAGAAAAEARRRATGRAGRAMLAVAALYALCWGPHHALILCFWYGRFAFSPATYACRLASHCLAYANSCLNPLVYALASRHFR
Numbers stand for hits; n = inactive; x = no result shown.

SMILES	GPR7 antag	OX1R antag-1	CHO parental Ca	OX1R antag-2	GalR3 antag
CCn1c2ccccc2c2cc(CN3CCN(Cc4cc(OC)ccc4O)CC3)ccc21	n	n	n	50	n
O=C(Nc1ccccc1F)C1CCCN1S(=O)(=O)c1ccc(Cl)cc1 (centres undefined)	x	n	n	46	n
CNC(C)C#Cc1ccc2oc3cccc(OC)c3c(=O)c2c1 (centres undefined)	n	n	n	47.8	n
CCn1c(SCC(=O)NC2CCCc3ccccc32)nnc1-c1cccs1 (centres undefined)	n	n	n	70.4	n
CCN(CC)C(=O)c1ccc2nc3ccccc3nc2c1	n	n	n	65.4	n
Nc1ccc(-c2nc3ccc([N+](=O)[O-])cc3[nH]2)cc1	20.1	n	n	n	n
CCOC(=O)c1c2c3c(cccc3n(C)c1=O)C(=O)c1ccccc1-2	n	n	n	n	n
CC1CC(C)CN(c2ccc([N+](=O)[O-])cc2-c2nn[nH]n2)C1 (centres undefined)	n	n	n	n	n
CNc1nc(-c2ccc3c(c2)CCN3C(=O)CC(C)(C)C)c(C)s1	n	n	n	n	n
CCOc1ccc(C(=O)OCC(=O)Nc2ccc(SC(F)F)cc2)cc1OCC	n	n	25.2	n	n
CCCOc1ncnc2c1[nH]c1ccc(OC)cc12	n	n	n	n	n
NS(=O)(=O)c1ccc(-n2nncc2-c2ccco2)cc1	n	n	n	n	n
Cc1ccc(S(=O)(=O)N2CCC[C@H]2C(=O)Nc2ccccc2Cl)cc1	x	n	n	61	n
CN(C)c1ccc(/C=C/c2cccc[n+]2[O-])cc1	n	n	n	n	n
COc1ccccc1N=Nc1nc(-c2ccccc2)c(-c2ccccc2)[nH]1	n	n	n	66	n
CCC(=O)Nc1ccccc1C(=O)OCC(=O)c1ccc2ccccc2c1	19	n	n	n	n
CCN(CC)S(=O)(=O)c1ccc(Cl)c(NC(=O)COC(=O)c2ccc(O)cc2)c1	n	n	n	n	n
O=C(NNC(=O)c1cc(-c2cccnc2)nc2ccccc12)Nc1ccc(Cl)cc1	n	n	58.8	n	n
COc1ccc(S(=O)(=O)N(C)CC(=O)Nc2ccc(C(F)(F)F)cc2)cc1Cl	n	n	31.7	n	n
COc1ccccc1Cc1c(-c2ccc(C#N)cc2)nc2c3ccccc3ccn12	x	x	x	x	n
C[C@H](CO)NC(=O)c1[nH]cnc1C(=O)Nc1cccc(Cl)c1	x	x	x	x	n
CSc1ccc(CN2CCC(CO)(Cc3ccc(Cl)cc3)CC2)cc1	30	n	n	n	n
Oc1ccccc1-c1cc(-c2cccc(F)c2)n[nH]1	n	n	n	41	n
COc1ccc2c(c1)C(C)=CC(C)(C)N2S(=O)(=O)c1ccc(Br)cc1	29.1	n	n	n	n
COc1ccc(C(O)c2ncc(-c3cccc4ccccc34)[nH]2)cc1F (centres undefined)	x	x	x	x	n
SMILES	GPR7 antag	OX1R antag-1	CHO parental Ca	OX1R antag-2	GalR3 antag
O=C(Cn1cc(COc2ccc(C(=O)c3ccccc3)cc2)nn1)c1ccc(O)cc1	x	x	x	x	n
Cc1cc(C)n2nc(SCc3cccc(S(=O)(=O)N(C)C)c3)nc2n1	n	n	n	n	n
Cc1cc(C)n(C(=O)/C(C#N)=N/Nc2cc(Cl)cc(Cl)c2)n1	n	58.8	74.9	59.5	x
C=CCNc1cccc2c1S(=O)(=O)N[C@@H](CC(C)C)CO2	x	x	x	x	n
Cc1cccc(NC(=O)C2CCCCN2S(=O)(=O)c2ccccc2)c1C (centres undefined)	x	n	n	33	n
CN(C)C(CNc1ccc(S(C)(=O)=O)cc1[N+](=O)[O-])c1ccccc1 (centres undefined)	n	n	n	n	n
CC1CN(C(=O)c2cc([N+](=O)[O-])cc([N+](=O)[O-])c2)CC(C)O1 (centres undefined)	n	n	n	62	n
O=C(NCc1ccco1)c1ccc2sc([C@H]3C[C@H](O)[C@@H](CO)O3)nc2c1	x	x	x	x	n
COC(=O)C1=C(C)N(Cc2ccccc2C(F)(F)F)C(=NCC2CC2)NC1c1cccc(F)c1 (centres undefined)	x	x	x	x	n
CCOC(=O)c1sc(N)c(C#N)c1CSc1nc2ccc(OCC)cc2[nH]1	n	n	n	47.0	n
Cc1ccc(-c2cc3cccc[n+]3cc2-c2ccc(C)cc2)cc1	21.5	n	n	n	n
CCC1=NN2C(=N)/C(=C/c3cc(C)n(Cc4ccccc4)c3C)C(=O)N=C2S1	n	97	70	n	n
O=C(Nc1ccc2ccccc2n1)c1ccccc1	n	n	n	n	n
CN(C)S(=O)(=O)Oc1ccc(C(=O)Nc2cccc(C(F)(F)F)c2)cc1	n	n	52.9	51.4	n
Cc1ccc(C)c(OCCC(=O)NNC(=O)c2ccncc2)c1	x	n	n	n	n
COc1ccc(NC(=O)N2CCN(c3nc(-c4cccc(OC)c4)cs3)CC2)cc1	n	n	n	n	n
Cc1cc2c(c(=O)o1)[C@@]1(C(=O)N(C)c3ccccc31)C1=C(CCC1=O)O2	x	x	x	x	n
COc1ccc(-c2cc(-c3ccco3)[nH]c(=O)c2C#N)cc1OC	n	n	n	73	n
Cc1c(C)c2c(OCC(=O)NCC3CCC(C(=O)O)CC3)cc3c(c2oc1=O)CCC(C)(C)O3 (centres undefined)	x	x	x	x	n
Nc1ncnc2c1ncn2[C@@H]1O[C@H](C(=O)N[C@@H](CCc2ccccc2)C(=O)N2CCN(C(=O)N3CCOCC3)CC2)[C@@H](O)[C@H]1O	x	x	x	x	n
CS(=O)(=O)c1cc(N2CCOCC2)ccc1CNC[C@H]1O[C@@H](n2cnc3c(=O)[nH]c(N)nc32)[C@H](O)[C@@H]1O	x	x	x	x	n
O=C(NC(N1CCOCC1)C(Cl)(Cl)Cl)c1cc([N+](=O)[O-])cc([N+](=O)[O-])c1 (centres undefined)	n	n	n	73	n
CC(C)(C)c1cccc(N/C(=C\C(=O)c2ccccc2)c2ccccc2)c1	x	x	x	x	n
COc1ccc(S(=O)(=O)N2CCOC2CNC(=O)C(=O)NCCc2ccc(S(N)(=O)=O)cc2)cc1 (centres undefined)	n	n	72.4	n	x
Cc1nc2ccc(NS(=O)(=O)c3cccc([N+](=O)[O-])c3)cc2s1	x	n	30.0	n	n
COc1ccc(C(=O)NCCn2ccc3ccccc32)cc1OC	n	n	n	n	x
CCCn1nnc(NC(=O)c2ccc([N+](=O)[O-])cc2Cl)n1	n	n	n	63	n
CCc1c(C)sc(NC(=S)Nc2cccnc2)c1C(=O)OC	n	n	n	n	n
CC(=O)Nc1ccc(NC(=O)C(=O)NCC(c2ccco2)N2CCc3ccccc3C2)cc1 (centres undefined)	x	n	48.9	n	n
O=C(Nc1ccc2nc3n(c(=O)c2c1)CCCCC3)c1cc([N+](=O)[O-])ccc1F	n	n	n	n	n

Screens (PubChem)
